In the library only some 2.5% were active in any assay of this set; here they are far more common.
NTR1 agonist: NTR1 (human) agonism; NTR1-U2OS beta-arrestin-GFP spot imaging, agonist mode; activation, % at 20 µM; 330,000 tested, 0.17% active; AID 493036;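 active means activation at or above 40% of the spot to cytoplasm intensity ratio, with at least 20 cells analyzed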
MC4R barr agon: agonists of human melanocortin 4 receptor (MC4R) beta-arrestin | activation, % at 8.9 µM | 360,000 tested, 0.98% active | U2OS MC4R beta-arrestin complementation, luminescence; percent of melanotan II response, DMSO zero;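 active means activation above a per-plate cutoff, the mean activation of sample wells on that plate plus 3 SD, cut at about 8% in these data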
MC4R antagonist: human MC4R antagonism in cAMP assay; inhibition, % at 6.5 µM; AID 540295; 360,000 tested, 0.48% active; P32245; MC4R-expressing cells, MTII-stimulated cAMP, LANCE TR-FRET;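 active means inhibition above its plate's cutoff, the mean of tested wells on that plate plus 3 SD, cut at about 29% in these data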
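material = U2OS cells stably expressing human melanocortin 4 receptor (MC4R) | also added = Melanotan II challenge | dosing = single nominal compound dose of 6.5 µM | detection = TR-FRET with Eu-cAMP and labeled anti-cAMP, 671 nm | replication = singlicate | timing = compound 30 min, challenge 1 h, detection 1 h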
Rev-erbA mod: Rev-erb alpha (human) modulation; Rev-erbα–FITC-DNA binding, fluorescence polarization, 90 min; activity, % at 10 µM; 370,000 tested, 0.79% active;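 active means activity above about 14%, limit read from the data; passing the limit was not always enough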
Target sequence (P20393 whole entry, looked up): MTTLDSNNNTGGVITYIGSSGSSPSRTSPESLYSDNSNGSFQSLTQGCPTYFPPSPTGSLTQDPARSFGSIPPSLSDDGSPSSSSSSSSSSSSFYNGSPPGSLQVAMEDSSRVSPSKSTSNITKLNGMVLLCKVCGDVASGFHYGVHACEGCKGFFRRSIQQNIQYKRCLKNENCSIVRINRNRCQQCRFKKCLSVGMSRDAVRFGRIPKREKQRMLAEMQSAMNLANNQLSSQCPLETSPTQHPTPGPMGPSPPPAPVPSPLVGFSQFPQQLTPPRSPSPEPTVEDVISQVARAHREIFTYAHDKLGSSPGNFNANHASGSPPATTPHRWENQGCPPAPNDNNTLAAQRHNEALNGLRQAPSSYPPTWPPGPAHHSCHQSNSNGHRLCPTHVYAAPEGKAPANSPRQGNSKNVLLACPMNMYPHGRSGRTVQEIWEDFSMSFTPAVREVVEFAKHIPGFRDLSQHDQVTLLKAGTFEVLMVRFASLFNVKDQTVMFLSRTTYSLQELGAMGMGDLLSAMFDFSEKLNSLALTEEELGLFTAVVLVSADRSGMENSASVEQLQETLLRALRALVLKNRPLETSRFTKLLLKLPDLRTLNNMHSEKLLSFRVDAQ
PG9 Ab binder: binds the HIV-1 gp120 antibody PG9. TR-FRET gp120-PG9 antibody binding. inhibition, % at 6.7 µM. 360,000 tested, 0.43% active. AID 624416; in the data active means inhibition above about 8.5%
PG9 binder conf: PG9 antibody binding, confirmed. 1,500 tested, 90% active. shares compounds with PG9 Ab binder. TR-FRET PG9 antibody binding, biochemical. inhibition, % at 6.7 µM; in the data active means inhibition above about 9%
PGV04 counter: binds control antibody PGV04 in PG9 binder counter-screen. shares compounds with PG9 Ab binder. TR-FRET PGV04 antibody-gp120 binding, biochemical. inhibition, % at 6.7 µM. 1,500 tested, 95% active; in the data active means inhibition above about 9.5%
NR1D1 mod conf: confirmation of modulators of human Rev-erb alpha DNA binding | activation, % at 25 µM | Rev-erb alpha FITC-DNA binding, fluorescence polarization, 90 min | shares compounds with Rev-erbA mod | 3,000 tested, 61% active;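 active means activation at or above a set limit, or at least 3 SD above the negative control mean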
RORg DNA counter: counter-screen for Rev-erb alpha modulators: RORgamma DNA binding. 910 tested, 8% active. IC50, µM. shares compounds with Rev-erbA mod. AID 1259320. purified RORgamma protein-FITC-DNA binding, fluorescence polarization;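 active means Compounds whose fitted half-maximal concentration for disrupting protein-DNA binding is below 10 micromolar; the record names Rev-erb in its text, so the target is in doubt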
Of the large screens only hits and unclear results are named; the others gave an inactive call (follow-up assays come after a bar, where shown).

COc1ccc(C(O)c2ncc(-c3cccc(C(F)(F)F)c3)[nH]2)cc1F (stereo not drawn)	none (no result: NTR1 agonist)
Cc1sc2ncnc(SCC(=O)NC(=O)c3cccn3C)c2c1C	Rev-erbA mod 39, PG9 Ab binder 53 | PG9 binder conf 55 | PGV04 counter 66 | NR1D1 mod conf 25
CCc1nonc1NC(=O)c1oc2cc(Br)ccc2c1C	Rev-erbA mod 17, PG9 Ab binder 18 | PG9 binder conf 20 | PGV04 counter 38 | NR1D1 mod conf inactive
O=C(Cc1cccc2ccccc12)Nc1ccc(-c2cc3ccccc3oc2=O)cc1	Rev-erbA mod 27, PG9 Ab binder 19 | PG9 binder conf 35 | PGV04 counter 45 | NR1D1 mod conf inactive
CC(C)[C@H](NC(=O)c1ccccc1F)C(=O)Nc1ccc(F)c(F)c1	none
COc1ccc(CC(=O)OCc2cc3ccc(C)cc3[nH]c2=O)cc1	Rev-erbA mod 34, PG9 Ab binder 17 | PG9 binder conf 18 | PGV04 counter 30 | NR1D1 mod conf 31
CCn1c(=S)sc2c(=O)n(CC(=O)Nc3ccccc3)c(C)nc21	none
OCCNc1nc(Nc2ccccc2OC(F)(F)F)nc(N2CCCC2)n1	none
CCc1nnc(NC(=O)CSc2nc3cc4c(cc3cc2C)OCCO4)s1	Rev-erbA mod 47, PG9 Ab binder 12 | PG9 binder conf 25 | PGV04 counter 43 | NR1D1 mod conf 47 | RORg DNA counter inactive
CC(C)(C)c1cccc(N/C(=C\C(=O)c2ccccc2)c2ccccc2)c1	none (no result: NTR1 agonist, MC4R barr agon, MC4R antagonist)
O=[N+]([O-])c1ccc2c(c1)C(N1CCN(CCO)CC1)Cc1ccc(F)cc1S2 (stereo not drawn)	none (no result: NTR1 agonist, MC4R barr agon, MC4R antagonist)
COCc1cc(N2CCN(C(=O)OC(C)(C)C)C[C@@H]2C)ccc1N1CC[C@@H](O)C1	none (no result: NTR1 agonist, MC4R barr agon, MC4R antagonist)
CCn1c(=O)c(C(=O)Nc2ccccc2S(N)(=O)=O)c(O)c2ccccc21	Rev-erbA mod 20, PG9 Ab binder 15 | PG9 binder conf inactive | PGV04 counter 14 | NR1D1 mod conf inactive
O=C(COC(=O)c1ccccc1C(=O)c1ccc(Cl)cc1)NC(c1ccccc1)c1ccccc1	Rev-erbA mod 35, PG9 Ab binder 17 | PG9 binder conf 25 | PGV04 counter 47 | NR1D1 mod conf inactive
CCN(CC)C(=O)CSc1nc(N)c(C#N)c(-c2cccs2)c1C#N	Rev-erbA mod 33, PG9 Ab binder 44 | PG9 binder conf 18 | PGV04 counter 30 | NR1D1 mod conf 33 | RORg DNA counter inactive
CCOc1cccc(-c2nnc3n2N=C(c2ccc(OC)cc2)CS3)c1	none (no result: NTR1 agonist, MC4R barr agon, MC4R antagonist, PG9 Ab binder)
COC(=O)c1ccc(CSc2ncnc3c2oc2ccccc23)o1	Rev-erbA mod 147, PG9 Ab binder 15 | PG9 binder conf 43 | PGV04 counter 80 | NR1D1 mod conf 144 | RORg DNA counter inactive
COc1nc(OC)nc(N2CCC(C(=O)NCc3cccc(OC)c3OC)CC2)n1	none (no result: NTR1 agonist, MC4R barr agon, MC4R antagonist, PG9 Ab binder)
Cc1cc(NC(=O)CSc2cc(C)c3ccccc3n2)no1	Rev-erbA mod 23, PG9 Ab binder 13 | PG9 binder conf 16 | PGV04 counter 42 | NR1D1 mod conf inactive
Cc1cc(NC(=O)CSc2nc(C(C)(C)C)nc3ccccc23)no1	Rev-erbA mod 36, PG9 Ab binder 36 | PG9 binder conf 44 | PGV04 counter 55 | NR1D1 mod conf inactive
CCOC(=O)c1sc2nc(C)nc(NCCc3ccc(S(N)(=O)=O)cc3)c2c1C	Rev-erbA mod 40, PG9 Ab binder 18 | PG9 binder conf 27 | PGV04 counter 47 | NR1D1 mod conf inactive
COC(=O)[C@]12C[C@H](CC(=O)N3CCCC3)C(=O)N(Cc3ccc(Cl)cc3Cl)C1=C[C@H](COCc1ccccc1)O[C@@H]2C	none (no result: NTR1 agonist, MC4R barr agon, MC4R antagonist, PG9 Ab binder)
